Consider three compounds from PubChem BioAssay AID540281 (Sanford-Burnham Center for Chemical Genomics, 2011).

Out of some 2,500 compounds screened, about 1,500 (60%) were called active.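 Rule for the calls: active = inhibition of at least 30% at 20 µM; inactive = the rest.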 So high a share suggests a set chosen from earlier hits. The entries come from a sample that favours actives as a whole.

By inhibition is commonly meant the relative decrease from the control value, in per cent.

In the experiment the target is Carboxy-terminal domain RNA polymerase II polypeptide A small phosphatase 1 (Homo sapiens) (UniProt Q9GZU7). In words: SCP1 dephosphorylation blockade at one dose – biochemical, colorimetric, single concentration, confirmation (AID 540281).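 Note: plate controls were DMSO with enzyme for no effect and buffer wells lacking enzyme for full effect.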 The conditions noted are these: recombinant SCP-1 catalytic domain, phosphate release, malachite green absorbance; at 20 µM; stronger effect = higher value. Put shortly: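 Assay system: SCP-1 catalytic fragment (residues 76-261). Schedule: 45 min enzyme reaction at room temperature. Medium: Tris acetate pH 5.5 buffer with Mg2+ and detergent. Compound: one dose, 20 µM final, 1.0% DMSO. Reagent: Phospho-17-mer peptide substrate. Detection: absorbance at 630 nm, free phosphate colorimetry.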
Carboxy-terminal domain RNA polymerase II polypeptide A small phosphatase 1 (Homo sapiens), sequence (Q9GZU7 76-261 limits assumed): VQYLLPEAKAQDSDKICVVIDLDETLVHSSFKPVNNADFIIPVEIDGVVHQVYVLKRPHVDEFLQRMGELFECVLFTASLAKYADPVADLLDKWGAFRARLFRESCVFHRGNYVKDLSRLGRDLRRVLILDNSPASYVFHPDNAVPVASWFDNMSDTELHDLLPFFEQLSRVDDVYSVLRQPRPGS
For `O=C(O)CCn1cc(C=C2C(=O)NC(=S)NC2=O)c(-c2cccc(Br)c2)n1`, the inhibition was 40% (active). With `O=c1[nH]c(=O)n(CCc2ccc(F)cc2)c(O)c1/C=N/N1CCCCC1` the figure was 34.8% (active); with `COc1ccccc1N=C1SCCCN1C`, 81.9% (active).
